Measured values pooled from the literature.
Compare with care: the assays were run in different laboratories.
SPHK1: Sphingosine kinase 1 (SPHK1, Homo sapiens, UniProt Q9NYA1)
EHMT1: Histone-lysine N-methyltransferase EHMT1 (EHMT1, Homo sapiens, UniProt Q9H9B1)
PDE5A: cGMP-specific 3',5'-cyclic phosphodiesterase (PDE5A, Homo sapiens, UniProt O76074)
ADORA2A: Adenosine receptor A2a (ADORA2A, Homo sapiens, UniProt P29274)
PARP1: Poly [ADP-ribose] polymerase 1 (PARP1, Homo sapiens, UniProt P09874)
SCN9A: Sodium channel protein type 9 subunit alpha (SCN9A, Homo sapiens, UniProt Q15858)
PIK3C2B: Phosphatidylinositol 4-phosphate 3-kinase C2 domain-containing subunit beta (PIK3C2B, Homo sapiens, UniProt O00750)
EDNRA: Endothelin-1 receptor (EDNRA, Homo sapiens, UniProt P25101)
SIGMAR1: Sigma non-opioid intracellular receptor 1 (SIGMAR1, Homo sapiens, UniProt Q99720)
HRH4: Histamine H4 receptor (HRH4, Homo sapiens, UniProt Q9H3N8)
CNR1: Cannabinoid receptor 1 (CNR1, Homo sapiens, UniProt P21554)

SMILES	target	test	setting	inhibition [%]
CCCCc1ccc(CCc2ccc(-c3noc([C@@H]4CCCN4C(=N)N)n3)cc2C(F)(F)F)cc1	SPHK1	enzyme activity, inhibitor, radiometric	1 µM	6
O=C(O)CCCCCCCCCCCC[C@@H]1C=CCC1	EHMT1	cell-free assay	10 µM	-11
CC(C)(C)N1C(=O)[C@@H]2Cc3c([nH]c4ccccc34)[C@H](c3cccnc3)N2C1=O	PDE5A	enzyme activity, inhibitor, FP	50 µM	45
COc1ccc(-c2nc3cc(CCN4CCCCC4)ccc3o2)cc1OC	ADORA2A	ligand displacement, radioligand	10 µM, cell membranes	10
N=C(N)N1CCC[C@H]1c1nc(-c2ccc(CCC3CCCCC3)c(C(F)(F)F)c2)no1	SPHK1	enzyme activity, inhibitor, radiometric	1 µM	15
O=C(NCCNC(=O)c1n[nH]c(=O)c2ccccc12)c1cccc(CN2C(=O)CNC2=O)c1	PARP1	enzyme activity, inhibitor	0.5 µM	~50
CN1CCN(CCCOc2ccc(=O)n(-c3ccc(Cl)c(Cl)c3)n2)CC1	SCN9A	ligand displacement	1 µM	20.5
O=C(CSc1nc2nccnc2c(=O)n1CCc1ccccc1)Nc1ccccc1	PIK3C2B	enzyme activity, inhibitor	10 µM	72
[H]/N=C(\N)N1CCC[C@H]1c1nc(-c2ccc(OCC=CCCCC)c(C(F)(F)F)c2)no1	SPHK1	enzyme activity, inhibitor, radiometric	1 µM	23
O=c1oc2c(O)c(O)cc3c(=O)oc4c(O)c(O)cc1c4c23	EHMT1	cell-free assay	10 µM	6
COc1ccc(F)cc1C(=O)NCc1ccc(-c2nn([C@@H](C)C(F)(F)F)c(N)c2C(N)=O)cc1	Mitogen-activated protein kinase kinase kinase 3 (MAP3K3, Homo sapiens, UniProt Q99759)	target engagement in cells, inhibitor, chemoproteomics	0.1 µM	26.3
COC(=O)[C@@H]1Cc2c([nH]c3ccccc23)[C@@H](c2ccc(OC)c(OC)c2)N1C(=O)CCl	PDE5A	enzyme activity, inhibitor, FP	50 µM	22
COc1cc(NC(C)=O)c(Cl)cc1C(=O)Nc1nccs1	5-hydroxytryptamine receptor 2A (HTR2A, Homo sapiens, UniProt P28223)	ligand displacement, radioligand	10 µM	8.7
CC(C)(C)N1C(=O)[C@@H]2Cc3c([nH]c4ccccc34)[C@@H](c3ccc(Br)s3)N2C1=O	PDE5A	enzyme activity, inhibitor, FP	10 µM	90
O=C1CCCc2ccc(F)cc2N1	PARP1	enzyme activity, inhibitor	10 µM	0
O=C(c1ccc(Cl)cc1)N(Cc1ccccc1)C1CCCCC1	EDNRA	cell-free assay	10 µM	1.4
CSCCC(NC=O)C(=O)NC(C)C(=O)O (stereo not shown)	EHMT1	cell-free assay	10 µM	0
O=C1N=C(N2CCCCN2)S/C1=C\c1ccc(F)cc1O	EDNRA	ligand displacement, radioligand	10 µM	< 10
N=C(N)N1CCC[C@H]1c1nc(-c2ccc(CCC3CC3)c(C(F)(F)F)c2)no1	SPHK1	enzyme activity, inhibitor, radiometric	1 µM	14
CCCCC(CC)CNC(=N)NC(=N)NCCCCCCNC(=N)NC(=N)NCC(CC)CCCC (stereo not shown)	EHMT1	cell-free assay	10 µM	-22
COc1ccc([C@H]2c3[nH]c4ccccc4c3C[C@H]3C(=O)N(C(C)(C)C)C(=O)N23)cc1OC	PDE5A	enzyme activity, inhibitor, FP	50 µM	58
O=C1NCCCc2c(O)cccc21	PARP1	enzyme activity, inhibitor	10 µM	43
O=C(c1ccc(F)cc1)N(Cc1ccccc1)C1CCCCC1	SIGMAR1	cell-free assay	10 µM	9

SMILES	target	test	setting	inhibition [%]
CCN(CC)c1ccc(C2Nc3ccc(C(=O)c4ccccc4)cc3NC3=C2C(=O)CC(C)(C)C3)cc1 (stereo not shown)	HRH4	ligand displacement, radioligand	10 µM	12
COc1cc(OC)c2c(=O)[nH]c(-c3c[nH]c4ncccc34)nc2c1	PARP1	enzyme activity, inhibitor, ELISA	10 µM	31
Oc1cccc(Nc2nc(-c3ccc(F)cc3F)cs2)c1	CNR1	cell-free assay	10 µM	5.9
Ic1cccc2cnccc12	SIGMAR1	ligand displacement, radioligand	10 µM	21
COc1ccc(-c2nc3cc(CN4CCCCC4)ccc3o2)cc1OC	ADORA2A	ligand displacement, radioligand	10 µM, cell membranes	18
CN(C)C1CCN(CC#Cc2nn(C3CCCC3)c3nc(NCc4ccccc4)ncc23)C1 (stereo not shown)	Cytoplasmic tyrosine-protein kinase BMX (BMX, Homo sapiens, UniProt P51813)	enzyme activity, inhibitor, FRET	1 µM	4
CCN1C(=O)[C@@H]2Cc3c([nH]c4ccccc34)[C@H](c3cccnc3)N2C1=O	PDE5A	enzyme activity, inhibitor, FP	50 µM	24
O=C(Nc1ccc(S(=O)(=O)N2CCC(Cl)CC2)cc1)c1ccc([N+](=O)[O-])o1	CNR1	ligand displacement, radioligand	10 µM	20
CCN1C(=O)[C@H]2Cc3c([nH]c4ccccc34)[C@@H](c3ccc(OC)c(OC)c3)N2C1=O	PDE5A	enzyme activity, inhibitor, FP	50 µM	78
N=C(N)N1CCC[C@H]1c1nc(-c2ccc(CCC3CCCC3)c(C(F)(F)F)c2)no1	SPHK1	enzyme activity, inhibitor, radiometric	1 µM	0
CS(=O)(=O)Nc1cccc(-c2csc(NC(=O)CSc3nc4nccnc4c(=O)n3CCc3ccccc3)n2)c1	SPHK1	enzyme activity, inhibitor	10 µM	9
Oc1ccc(N2CCN(Cc3ccc4oc(-c5ccco5)nc4c3)CC2)cc1	ADORA2A	ligand displacement, radioligand	10 µM, cell membranes	11
COc1ccc(-n2nc(OCCCN3CCCCC3)ccc2=O)cc1	SCN9A	ligand displacement	1 µM	32.1
[H]/N=C(\N)N1CCC[C@H]1c1nc(-c2ccc(OCC=Cc3cccc(Br)c3)c(C(F)(F)F)c2)no1	SPHK1	enzyme activity, inhibitor, radiometric	1 µM	12
O=C(c1ccc(-c2nc3ccccc3c(=O)[nH]2)c(F)c1)N1CCn2c(nnc2C(F)(F)F)C1	PARP1	enzyme activity, inhibitor, ELISA	1 µM	13
CCCCCC=CCOc1ccc(-c2noc([C@@H]3CCCN3C(=N)N)n2)cc1C(F)(F)F (mixture of isomers)	SPHK1	enzyme activity, inhibitor, radiometric	1 µM	54
CN(C)c1ccc2nc3ccc(=[N+](C)C)cc-3sc2c1	EHMT1	cell-free assay	10 µM	30
N#Cc1cc(Cn2c(N3CCCC3)nc3ccccc32)ccc1F	HRH4	ligand displacement	10 µM	-16
CC(C)(C)OC(=O)N1CCN(Cc2ccc3oc(-c4ccco4)nc3c2)CC1	ADORA2A	ligand displacement, radioligand	10 µM, cell membranes	15
O=C(O[C@@H]1Cc2c(O)cc(O)cc2O[C@@H]1c1cc(O)c(=O)c2c(O)c(O)cc([C@H]3Oc4cc(O)cc(O)c4C[C@H]3OC(=O)c3cc(O)c(O)c(O)c3)c2c1)c1cc(O)c(O)c(O)c1	EHMT1	cell-free assay	10 µM	0
COC(=O)[C@H]1Cc2c([nH]c3ccccc23)[C@H](c2cccnc2)N1	PDE5A	enzyme activity, inhibitor, FP	50 µM	30
O=C(CSc1nc2nccnc2c(=O)n1CCc1ccccc1)Nc1nccs1	PIK3C2B	enzyme activity, inhibitor	10 µM	68
c1coc(-c2nc3cc(CN4CCNCC4)ccc3o2)c1	ADORA2A	ligand displacement, radioligand	10 µM, cell membranes	15
